Experimental data reported in ChEMBL document CHEMBL1649231, “In vitro activities of panduratin A against clinical Staphylococcus strains” (2009).
Values after ≈ are worked out from the molar mass of the structure shown.

Legend:
Assay type in all cases: functional
[1] = system: Staphylococcus epidermidis; experiment: Bactericidal activity against methicillin-susceptible coagulase-negative Staphylococcus epidermidis after 24 hrs by plate counting method
Procedure, shortened: (§1)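 Clinical staphylococcal isolates from patient body fluids, blood, genital secretions, pus or sputum; species by conventional methods or Vitek. Twofold dilutions in Mueller-Hinton broth, inoculum 5 × 10^5 CFU/ml, 37°C aerobic 24 h (CLSI M7-A6 microdilution). About 100 μl from each well without visible growth spread on MHA; 37°C 24 h. MBC = lowest concentration giving no growth on agar.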

Staphylococcus simulans [2] = experiment: Antimicrobial activity against methicillin-susceptible coagulase-negative Staphylococcus simulans assessed as susceptible isolates after 24 hrs by broth microdilution method
Procedure, shortened: (§2)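 Clinical isolates from blood, body fluids, pus, sputum or genital secretions, identified conventionally or by Vitek, were tested alongside ATCC 29213 and ATCC 12228 controls. CLSI M7-A6 broth microdilution in Mueller-Hinton broth used twofold dilutions from a 10% DMSO solution and 5 × 10^5 CFU/ml inoculum. Drug-free and uninoculated wells served as controls; incubation was aerobic at 37°C for 24 h. MIC was the lowest concentration with no visible growth.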

[3] = system: Staphylococcus epidermidis; experiment: Antimicrobial activity against methicillin-resistant coagulase-negative Staphylococcus epidermidis assessed as susceptible isolates after 24 hrs by broth microdilution method
Mammaliicoccus sciuri [4] = experiment: Antimicrobial activity against methicillin-susceptible coagulase-negative Staphylococcus sciuri assessed as susceptible isolates after 24 hrs by broth microdilution method; procedure, shortened: as §2
Staphylococcus aureus [5] = experiment: Bactericidal activity against methicillin-susceptible Staphylococcus aureus after 24 hrs by plate counting method; procedure, shortened: as §1
Staphylococcus hominis [6] = experiment: Bactericidal activity against methicillin-susceptible coagulase-negative Staphylococcus hominis after 24 hrs by plate counting method; procedure, shortened: as §1
[7] = system: Staphylococcus epidermidis; experiment: Antimicrobial activity against methicillin-resistant coagulase-negative Staphylococcus epidermidis after 24 hrs by broth microdilution method
Procedure, shortened: (§3)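 Clinical isolates came from blood, body fluids, genital secretions, pus or sputum, identified conventionally or by Vitek. MICs were run by CLSI M7-A6 broth microdilution in Mueller-Hinton broth with 5 × 10^5 CFU/ml inoculum. Agents were twofold serially diluted, starting from 10% DMSO. Drug-free and uninoculated controls were included. Plates were incubated aerobically at 37°C for 24 h; MIC is the lowest concentration giving no visible growth.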

Staphylococcus hominis [8] = experiment: Antimicrobial activity against methicillin-susceptible coagulase-negative Staphylococcus hominis assessed as susceptible isolates after 24 hrs by broth microdilution method
Staphylococcus aureus [9] = experiment: Antimicrobial activity against methicillin-resistant Staphylococcus aureus assessed as susceptible isolates after 24 hrs by broth microdilution method
Staphylococcus aureus [10] = experiment: Antimicrobial activity against methicillin-resistant Staphylococcus aureus after 24 hrs by broth microdilution method; procedure, shortened: as §3
Mammaliicoccus sciuri [11] = experiment: Antimicrobial activity against methicillin-susceptible coagulase-negative Staphylococcus sciuri after 24 hrs by broth microdilution method; procedure, shortened: as §3
Staphylococcus hominis [12] = experiment: Antimicrobial activity against methicillin-susceptible coagulase-negative Staphylococcus hominis after 24 hrs by broth microdilution method; procedure, shortened: as §3
Staphylococcus hominis [13] = experiment: Bactericidal activity against methicillin-resistant coagulase-negative Staphylococcus hominis after 24 hrs by plate counting method; settings: Staphylococcus hominis, 24 h
Staphylococcus simulans [14] = experiment: Antimicrobial activity against methicillin-susceptible coagulase-negative Staphylococcus simulans after 24 hrs by broth microdilution method; procedure, shortened: as §3
Mammaliicoccus sciuri [15] = experiment: Antimicrobial activity against methicillin-resistant coagulase-negative Staphylococcus sciuri after 24 hrs by broth microdilution method; procedure, shortened: as §3
Staphylococcus aureus [16] = experiment: Antimicrobial activity against methicillin-susceptible Staphylococcus aureus after 24 hrs by broth microdilution method; procedure, shortened: as §3
[17] = system: Staphylococcus haemolyticus; experiment: Antimicrobial activity against methicillin-susceptible coagulase-negative Staphylococcus haemolyticus assessed as susceptible isolates after 24 hrs by broth microdilution method
[18] = system: Staphylococcus epidermidis; experiment: Antimicrobial activity against methicillin-susceptible coagulase-negative Staphylococcus epidermidis after 24 hrs by broth microdilution method; procedure, shortened: as §3
Staphylococcus hominis [19] = experiment: Antimicrobial activity against methicillin-resistant coagulase-negative Staphylococcus hominis assessed as susceptible isolates after 24 hrs by broth microdilution method
[20] = system: Staphylococcus epidermidis; experiment: Bactericidal activity against methicillin-resistant coagulase-negative Staphylococcus epidermidis after 24 hrs by plate counting method; settings: Staphylococcus epidermidis, 24 h
Staphylococcus simulans [21] = experiment: Antimicrobial activity against methicillin-resistant coagulase-negative Staphylococcus simulans after 24 hrs by broth microdilution method; procedure, shortened: as §3
Staphylococcus aureus [22] = experiment: Antimicrobial activity against methicillin-susceptible Staphylococcus aureus assessed as susceptible isolates after 24 hrs by broth microdilution method
[23] = system: Staphylococcus haemolyticus; experiment: Bactericidal activity against methicillin-susceptible coagulase-negative Staphylococcus haemolyticus after 24 hrs by plate counting method; procedure, shortened: as §1
Staphylococcus hominis [24] = experiment: Antimicrobial activity against methicillin-resistant coagulase-negative Staphylococcus hominis after 24 hrs by broth microdilution method; procedure, shortened: as §3
[25] = system: Staphylococcus haemolyticus; experiment: Antimicrobial activity against methicillin-resistant coagulase-negative Staphylococcus haemolyticus after 24 hrs by broth microdilution method; procedure, shortened: as §3
[26] = system: Staphylococcus haemolyticus; experiment: Antimicrobial activity against methicillin-susceptible coagulase-negative Staphylococcus haemolyticus after 24 hrs by broth microdilution method; procedure, shortened: as §3
[27] = system: Staphylococcus haemolyticus; experiment: Bactericidal activity against methicillin-resistant coagulase-negative Staphylococcus haemolyticus after 24 hrs by plate counting method; settings: Staphylococcus haemolyticus, 24 h
Staphylococcus simulans [28] = experiment: Bactericidal activity against methicillin-resistant coagulase-negative Staphylococcus simulans after 24 hrs by plate counting method; settings: Staphylococcus simulans, 24 h; procedure, shortened: as §1
Mammaliicoccus sciuri [29] = experiment: Bactericidal activity against methicillin-resistant coagulase-negative Staphylococcus sciuri after 24 hrs by plate counting method; settings: Mammaliicoccus sciuri, 24 h; procedure, shortened: as §1
Mammaliicoccus sciuri [30] = experiment: Bactericidal activity against methicillin-susceptible coagulase-negative Staphylococcus sciuri after 24 hrs by plate counting method; procedure, shortened: as §1
Staphylococcus aureus [31] = experiment: Bactericidal activity against methicillin-resistant Staphylococcus aureus after 24 hrs by plate counting method
[32] = system: Staphylococcus epidermidis; experiment: Antimicrobial activity against methicillin-susceptible coagulase-negative Staphylococcus epidermidis assessed as susceptible isolates after 24 hrs by broth microdilution method
[33] = system: Staphylococcus haemolyticus; experiment: Antimicrobial activity against methicillin-resistant coagulase-negative Staphylococcus haemolyticus assessed as susceptible isolates after 24 hrs by broth microdilution method
Staphylococcus simulans [34] = experiment: Bactericidal activity against methicillin-susceptible coagulase-negative Staphylococcus simulans after 24 hrs by plate counting method; procedure, shortened: as §1

Compound `CC(=O)NC[C@H]1CN(c2ccc(N3CCOCC3)c(F)c2)C(=O)O1` [LINEZOLID] has an MBC50 [1] of 2 µg/mL (≈ 5.93 µM), an MBC90 [1] of 4 µg/mL (≈ 11.9 µM) and an MBC ([1]; Staphylococcus epidermidis, 24 h) of 0.25 µg/mL (≈ 0.741 µM). It also gave an Activity (Staphylococcus simulans [2]) of 96%, an Activity [3] of 100% and an Activity (Mammaliicoccus sciuri [4]) of 96%. For the same compound, the MBC50 (Staphylococcus aureus [5]) was 8 µg/mL (≈ 23.7 µM), the MBC90 (Staphylococcus aureus [5]) was 32 µg/mL (≈ 94.9 µM) and the MBC (Staphylococcus aureus [5]; Staphylococcus aureus, 24 h) was 2 µg/mL (≈ 5.93 µM). The MBC50 (Staphylococcus hominis [6]) was 2 µg/mL (≈ 5.93 µM), the MBC90 (Staphylococcus hominis [6]) was 4 µg/mL (≈ 11.9 µM) and the MBC (Staphylococcus hominis [6]; Staphylococcus hominis, 24 h) was 0.25 µg/mL (≈ 0.741 µM). It also gave an MIC50 [7] of 0.25 µg/mL (≈ 0.741 µM), an MIC90 [7] of 2 µg/mL (≈ 5.93 µM) and an Activity (Staphylococcus hominis [8]) of 96%. The Activity (Staphylococcus aureus [9]) was 100%, the MIC50 (Staphylococcus aureus [10]) was 1 µg/mL (≈ 2.96 µM) and the MIC90 (Staphylococcus aureus [10]) was 2 µg/mL (≈ 5.93 µM). The MIC50 (Mammaliicoccus sciuri [11]) was 0.25 µg/mL (≈ 0.741 µM), the MIC90 (Mammaliicoccus sciuri [11]) was 4 µg/mL (≈ 11.9 µM) and the MIC50 (Staphylococcus hominis [12]) was 0.25 µg/mL (≈ 0.741 µM). For the same compound, the MIC90 (Staphylococcus hominis [12]) was 4 µg/mL (≈ 11.9 µM), the MBC (Staphylococcus hominis [13]) was 0.5 µg/mL (≈ 1.48 µM) and the MIC50 (Staphylococcus simulans [14]) was 0.25 µg/mL (≈ 0.741 µM). It also gave an MIC90 (Staphylococcus simulans [14]) of 4 µg/mL (≈ 11.9 µM), an MIC50 (Mammaliicoccus sciuri [15]) of 0.25 µg/mL (≈ 0.741 µM) and an MIC90 (Mammaliicoccus sciuri [15]) of 2 µg/mL (≈ 5.93 µM). The MIC50 (Staphylococcus aureus [16]) was 1 µg/mL (≈ 2.96 µM), the MIC90 (Staphylococcus aureus [16]) was 4 µg/mL (≈ 11.9 µM) and the Activity [17] was 96%. It also gave an MIC50 [18] of 0.25 µg/mL (≈ 0.741 µM), an MIC90 [18] of 4 µg/mL (≈ 11.9 µM) and an Activity (Staphylococcus hominis [19]) of 100%. It also gave an MBC [20] of 0.5 µg/mL (≈ 1.48 µM), an MIC50 (Staphylococcus simulans [21]) of 0.25 µg/mL (≈ 0.741 µM) and an MIC90 (Staphylococcus simulans [21]) of 2 µg/mL (≈ 5.93 µM). The Activity (Staphylococcus aureus [22]) was 96%, the MBC50 [23] was 2 µg/mL (≈ 5.93 µM) and the MBC90 [23] was 4 µg/mL (≈ 11.9 µM). The MBC ([23]; Staphylococcus haemolyticus, 24 h) was 0.25 µg/mL (≈ 0.741 µM), the MIC50 (Staphylococcus hominis [24]) was 0.25 µg/mL (≈ 0.741 µM) and the MIC90 (Staphylococcus hominis [24]) was 2 µg/mL (≈ 5.93 µM). It also gave an MIC50 [25] of 0.25 µg/mL (≈ 0.741 µM), an MIC90 [25] of 2 µg/mL (≈ 5.93 µM) and an MIC50 [26] of 0.25 µg/mL (≈ 0.741 µM). It also gave an MIC90 [26] of 4 µg/mL (≈ 11.9 µM), an MBC [27] of 0.5 µg/mL (≈ 1.48 µM) and an MBC (Staphylococcus simulans [28]) of 0.5 µg/mL (≈ 1.48 µM). It also gave an MBC (Mammaliicoccus sciuri [29]) of 0.5 µg/mL (≈ 1.48 µM), an MBC50 (Mammaliicoccus sciuri [30]) of 2 µg/mL (≈ 5.93 µM) and an MBC90 (Mammaliicoccus sciuri [30]) of 4 µg/mL (≈ 11.9 µM). It also gave an MBC (Mammaliicoccus sciuri [30]; Mammaliicoccus sciuri, 24 h) of 0.25 µg/mL (≈ 0.741 µM), an MBC90 (Staphylococcus aureus [31]) of 16 µg/mL (≈ 47.4 µM) and an MBC (Staphylococcus aureus [31]; Staphylococcus aureus, 24 h) of 8 µg/mL (≈ 23.7 µM). The Activity [32] was 96%, the Activity [33] was 100% and the MBC50 (Staphylococcus simulans [34]) was 2 µg/mL (≈ 5.93 µM). The MBC90 (Staphylococcus simulans [34]) was 4 µg/mL (≈ 11.9 µM) and the MBC (Staphylococcus simulans [34]; Staphylococcus simulans, 24 h) was 0.25 µg/mL (≈ 0.741 µM).
